From PubChem BioAssay AID1019 (Sanford-Burnham Center for Chemical Genomics, 2008)
Hit rate of the full screen: of about 190,000 compounds, fewer than 10 were called active.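 The calls were made as follows: active = over 50% inhibition of intestinal alkaline phosphatase at 20 µM in the single-dose screen; inactive = the rest.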 Only a sample is shown.

Test system: alkaline phosphatase, intestinal [Bos taurus]
Experiment: bovine intestinal alkaline phosphatase inhibitors, primary screen, selectivity assay for TNAP inhibitor project, biochemical, bovine IAP, CDP-star luminescence (AID 1019)
Conditions: purified bovine IAP, 30 min, at 20 µM, active compounds read high
Procedure, shortened: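 Assay system – bovine IAP enzyme · Quantity – bovine IAP at 1/65,000,000 final dilution · Detection – CDP-star luminescence signal · Times – 30 min reaction at room temperature · Also added – CDP-star substrate at 30 µM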

inhibition, inactive:
CCCC(=O)OCC(=O)Nc1cc(Cl)ccc1[N+](=O)[O-] 12.7%
O=C(COC(=O)CC1CC2CCC1C2)NC(=O)NC1CCCC1 (stereo not drawn) -11.4%
COC(=O)c1ccc(NC(=S)Nc2cccc(C)n2)cc1 0.2%
COc1ccccc1NC(=O)c1cc(Cl)nnc1Cl -4%
O=C(CCc1ccc(S(=O)(=O)N2CCOCC2)cc1)NN=C1CCCCCCC1 5%
O=C(COC(=O)CCCNC(=O)c1ccc(Cl)cc1)Nc1cc(Cl)ccc1Cl 33.8%
COc1cccc(/C=N/NC(=O)CNC(=O)c2ccc(S(=O)(=O)N3CCOCC3)cc2)c1OC 16.1%
CS(=O)(=O)Nc1ccc(C2=NN(S(C)(=O)=O)C(c3cccs3)C2)cc1 (stereo not drawn) -11%
O=C(COC(=O)c1ccc(O)cc1)Nc1nccs1 -1.9%
COc1ccc(C(=O)NC2(C(F)(F)F)NC(=O)N(CCCc3ccccc3)C2=O)c(OC)c1OC (stereo not drawn) -13%
CCCCC1N2CC3([N+](=O)[O-])CN1CC([N+](=O)[O-])(C2)C3(C)C (stereo not drawn) 3.9%
Cc1cc(F)ccc1S(=O)(=O)N1CCCOC1CNC(=O)C(=O)NCCC1=CCCCC1 (stereo not drawn) 6.4%
CC(C)=C1C2CCC1C1C(=O)N(NC(=O)c3ccco3)C(=O)C21 (stereo not drawn) 41.2%
Cc1csc(NC(=O)CSc2ccc(-c3ccc(F)cc3)nn2)n1 -3.9%
CN(CC(=O)NCCc1ccccc1)S(=O)(=O)c1cnc[nH]1 5.2%
O=S1(=O)CCC(NC(=S)SCc2ccccc2Br)C1 (stereo not drawn) 23.3%
CCCCNC(=O)CCn1c(=O)c2ccccc2n(Cc2cc(C)ccc2C)c1=O 15.7%
NC(=O)C1=C[C@H](c2csc3ccccc23)C[C@H](OCc2ccc(CO)cc2)O1 -16.7%
S=C(NC1CCCCC1)NN1CCOCC1 -0.1%
COc1ccccc1NC(=O)CCSc1nnc(-c2ccc(O)cc2)o1 3.5%
Nc1cccc(CCc2nc3ccccc3[nH]2)c1 12%
O=[N+]([O-])c1ccc(NCCCO)c(C(F)(F)F)c1 -0.5%
CC(C)c1nc2sc3c(c2c(=O)n1N)CC(C)(C)OC3 -5%
O=C(Nc1cccc(C(F)(F)F)c1)c1cnccn1 5.6%
COc1ccc(OCCCn2cccc2/C=C2/C(=N)N3OC(C)=CC3=NC2=O)cc1 13.7%
CCOC12CC(C)(C)CC(C)(CC3=C1C(=O)CC(C)(C)C3)C2 (stereo not drawn) -12.4%
Cn1c(CCCOc2ccc(Cl)cc2Cl)n[nH]c1=S 25.8%
CCCCN(CC)C(=S)Nc1ccc2nc3n(c(=O)c2c1)CCCCC3 -16.6%
O=C(CCc1ccccc1)NCCc1cccs1 1.2%
O=C(NN1C(=O)C2C3C=CC(O3)C2C1=O)c1ccccc1 (stereo not drawn) -0.3%
CN(C(=O)CSc1nnc(-c2c[nH]c3ccccc23)o1)C1CCS(=O)(=O)C1 (stereo not drawn) -2.2%
CCc1cccc2c(=O)c(C(=O)NCCCOC)c[nH]c12 -5.7%
COc1ccc(CCNC(=O)COC(=O)Cc2cc(OC)c(OC)c(OC)c2)cc1 -4.1%
O=c1cc(CN2CCN(S(=O)(=O)/C=C/c3ccccc3)CC2)c2ccc(O)cc2o1 1.7%
Cc1cccc(N2CCN(C(=O)/C=C/c3ccco3)CC2)c1C 6.3%
CCCCn1nc(C(=O)OCC(=O)Nc2sccc2C(N)=O)c2ccccc2c1=O -0.9%
COc1ccnc(Oc2ccccc2)n1 -11%
O=C1CCCC(O)=C1N=Nc1ccc2ncsc2c1 6.3%
O=C(C1=C[C@H](c2ccc(C(F)(F)F)cc2)C[C@H](OCc2ccc(CO)cc2)O1)N1CCN(Cc2ccccc2)CC1 -12.1%
COC(=O)c1sc(N)c(C(=O)OC)c1COC(=O)CNS(=O)(=O)c1ccc(C)cc1 11.4%
CN(c1ccccc1)S(=O)(=O)c1cc(C(=O)OCC(=O)N2CCN(C(=O)c3ccco3)CC2)ccc1Cl -7.4%
C=CCNC(=S)N1CCN(CCN=Cc2c(C)[nH]n(-c3ccc([N+](=O)[O-])cc3)c2=O)CC1 -6.4%
CCC(C)N(C)C1CCN(C(=S)Nc2ccc(OC)cc2)CC1 (stereo not drawn) -6.9%
CCC(C)NC(=O)Cn1nc(C(F)(F)F)c2c1CCC2 (stereo not drawn) -10.6%
CCOc1ccc(-c2n[nH]c(C)c2-c2ccccn2)c(O)c1 -27.5%
O=C(c1cc(Cl)cc(Cl)c1)N1CCC(=O)N(C(COCc2ccccc2)Cc2ccccc2)CC1 (stereo not drawn) -2.4%
COc1ccc(Cn2c(=O)cc(C)[nH]c2=S)cc1 9.8%
Cc1ccc(Cl)cc1NC(=O)COC(=O)CC(C)(C)C -16%
CCc1ccc(N2CC(O)=C(c3nc4ccccc4c(=O)[nH]3)C2=N)cc1 -19.9%
CC(C)c1cc(NCc2ccccn2)n2c(nc3ccccc32)c1C#N -20.8%
CC(C)[C@@H]1NC(=O)c2cc([N+](=O)[O-])cc(I)c2NCCC[C@@H](C(=O)NC(CC(=O)O)C(N)=O)NC(=O)[C@H](CO)NC1=O (stereo partly drawn) 6.3%
Cc1ccc(-c2ccc(/C=N/NC(=O)CN3CCOCC3)o2)cc1[N+](=O)[O-] -0.9%
C/C(=N\NC(=O)C(N)=O)c1ccc2c(c1)OCCO2 -4.3%
Cc1ccc(NC(=O)c2cccnc2C(=O)Nc2ccc(C)cc2)cc1 -4.3%
Cc1ccc(CN2CCN(Cc3cccc(C)n3)CC2CCO)cc1 (stereo not drawn) -23.9%
CCN(CC)c1ccc(C(=O)c2cnc(/N=C/N(C)C)s2)cc1 11.8%
CC(C)CNC(=O)C(=O)Nc1ccc(N(C)C)cc1 -7.9%
O=C(CSc1nnc(-c2ccc([N+](=O)[O-])cc2)o1)Nc1ccccn1 -24.6%
CCO[C@@H]1OC(C(N)=O)=C[C@H](c2ccc(Br)cc2)[C@H]1CCCO -2%
Cn1cccc1C(C#N)c1ccccc1C#N (stereo not drawn) -10.8%
Cc1ccc(NC(=S)N(Cc2ccco2)C(C)c2cccs2)cc1 (stereo not drawn) 34.5%
NC1=C([N+](=O)[O-])C(c2ccccc2)C2=C(CCCC2=O)O1 (stereo not drawn) 3.7%
COc1ccccc1Oc1ccc(N/C=C2/CCCC2=O)cc1 20.1%
CC(=O)Nc1nc(N(C)C)nc(N(C)C)n1 4.4%
CC(=O)c1ccc(N=C2SCCCN2C(=O)C2CCCCC2)cc1 24.2%
COc1ccccc1N1CCN(CC(=O)NCCc2ccc(S(N)(=O)=O)cc2)CC1 -0.9%
Oc1ccc(/C=N/Nc2ccc(C(F)(F)F)cn2)cc1O -26.9%
COc1ccc(OC)c(C2C3=C(N=c4s/c(=C\c5cccc(O)c5)c(=O)n42)c2ccccc2CC3)c1 (stereo not drawn) 0.5%
COc1ccc(NC(=O)C(C)SCc2ccccc2)cc1 (stereo not drawn) -24.1%
CN(c1ccccc1)S(=O)(=O)c1ccc(Cl)c(C(=O)OCC(=O)N2CCOCC2)c1 0.4%
CC(NCc1nc2ccccc2n1C)C12CC3CC(CC(C3)C1)C2 (stereo not drawn) 1%
CCN(CC)S(=O)(=O)c1cc([N+](=O)[O-])ccc1N=Nc1c(O)n(C)c2ccccc12 -5.1%
Cc1cccc(CN2CCN(Cc3cnn(-c4ccccc4F)c3)CC2CCO)n1 (stereo not drawn) -15.4%
O=[N+]([O-])c1ccccc1N/N=C1\CCc2ccccc21 14.9%
CCc1ccc(C(=O)OCC(=O)Nc2cccc(S(=O)(=O)NC3=NCCCCC3)c2)cc1 7.2%
O=C(COC(=O)c1cc(-c2cccs2)nn1-c1ccccc1)Nc1cc([N+](=O)[O-])ccc1Cl -4.8%
Cc1ccc(C2=NN(C(=O)COc3ncnc4ccccc34)C(c3ccco3)C2)cc1 (stereo not drawn) -8.2%
COC(=O)c1cc(NC(=O)c2cccnc2)ccc1N1CCOCC1 0.2%
COc1ccc(S(=O)(=O)NC(C)C)cc1C(=O)NC1CCCCC1 7.7%
COc1ccccc1NC(=O)C[n+]1ccccc1 5.8%
Cc1cc(/C=C2/SC(=O)N(CC(=O)N3CCCC3)C2=O)ccc1N1CCOCC1 2.3%
COc1ccc(CCNC(=O)Cn2c(=O)n(CC3CCCO3)c(=O)c3ccccc32)cc1OC (stereo not drawn) -3.9%
N#C/C(=C\C1=C(N2CCOCC2)C(=C\c2ccccc2)/CC1)C(=O)Nc1ccccc1F 5.9%
CC1CN/C(=C\C(=O)c2ccc(Br)cc2)C(=O)N1 (stereo not drawn) 12.9%
COc1ccc(/C=C(\C#N)C(=O)ONC2=NCCCCC2)cc1 -2%
Cc1ncoc1C(=O)N1CCCC(C(=O)c2ccc3c4c(cccc24)CC3)C1 (stereo not drawn) 8.3%
COC(=O)c1nc(NC(=O)c2ccc(F)cc2)n[nH]1 8.8%
CC1(C)CC(=O)c2cnc3nc4ccccc4n3c2C1 7.1%
CCOc1c(CNCc2ccc(C(=O)O)cc2)cccc1OC -5.7%
Cc1cc(C(C)(C)C)cc(S(=O)(=O)Nc2ccc(C(=O)O)cc2)c1C -15.7%
Cc1c(NC(=O)CSc2nnnn2-c2ccc(C(=O)O)cc2)c(=O)n(-c2ccccc2)n1C 6%
CC(C)(C)c1cnnn1-c1ccc([N+](=O)[O-])cc1 3.1%
CCCCCCCCCOC1OC(CO)C(O)C(O)C1NC(C)=O (stereo not drawn) -0.5%
